Screening results from PubChem BioAssay.
Hits are enriched below; roughly 1.8% of the tested compounds scored in any of these assays.
FLuc inh counter – firefly luciferase enzyme inhibitors, primary screen, artefact control for luciferase-based inhibitor screens, biochemical, luminescence, ATPLite; AID 1006, 2008; 10 min; Luciferin 4-monooxygenase (Photinus pyralis), P08659; 200,000 compounds, 1.5% hits; inhibition, % at 10 µM;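 active means inhibition above about 50% when tested at 10 µM, limit read from the data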
Target sequence (P08659 whole entry, looked up): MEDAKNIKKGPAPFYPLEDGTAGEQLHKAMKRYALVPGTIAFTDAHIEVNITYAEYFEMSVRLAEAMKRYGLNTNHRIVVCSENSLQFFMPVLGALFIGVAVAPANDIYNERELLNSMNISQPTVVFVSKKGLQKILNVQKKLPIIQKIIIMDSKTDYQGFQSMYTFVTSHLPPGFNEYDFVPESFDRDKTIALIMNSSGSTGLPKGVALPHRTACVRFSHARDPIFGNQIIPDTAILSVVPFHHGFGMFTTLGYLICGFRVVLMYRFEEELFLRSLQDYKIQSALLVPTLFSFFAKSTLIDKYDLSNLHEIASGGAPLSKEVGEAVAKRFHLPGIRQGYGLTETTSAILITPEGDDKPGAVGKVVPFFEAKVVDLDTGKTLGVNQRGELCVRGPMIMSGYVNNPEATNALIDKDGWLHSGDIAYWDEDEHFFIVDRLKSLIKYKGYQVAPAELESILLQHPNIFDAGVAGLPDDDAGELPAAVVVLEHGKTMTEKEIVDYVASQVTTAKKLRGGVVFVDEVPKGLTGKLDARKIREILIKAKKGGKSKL
hiPSC survival – enhancers of single-cell hiPSC survival, primary screen, ATPlite luminescence. 100% = ROCK inhibitor wells, 0% = DMSO. 360,000 compounds, 0.044% hits. survival enhancement, % at 20 µM; in the data active means survival enhancement above about 18%;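 further: cells exposed to compounds for 16 hours before the ATP read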
C8 TRAIL sens – viability loss with TRAIL in NB7+C8 cells, primary screen, TRAIL sensitizer project, cell-based, ATPlite luminescence; inhibition (viability loss, TRAIL sensitization), % at 10 µM; 360,000 compounds, 1% hits; AID 624354, 2012;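 active means compounds causing at least 50% loss of cell viability in the single-dose screen, relative to plate controls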
FLuc stim CS – FLuc activators, initial screening, artefact control for FLuc-dependent activation tests, biochemical, ATPlite luminescence. ATPlite luciferase biochemical, 10 min; 0 = ATP-free wells, 1 = DMSO control. 200,000 tested, under 10 active. AID 1027, 2008. activation factor at 10 µM. Luciferin 4-monooxygenase (Photinus pyralis), P08659;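 active means luciferase activation factor, scaled between plate controls, of at least 2 with compound at 10 µM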
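System: luciferase plus luciferin reagent, cell-free; medium: PBS as buffer for the ATP substrate; dosing: test compounds dosed from 2 mM stocks in 100% DMSO; timing: 10 min post-reagent at room temperature; measured by: luminescence measurement of luciferase light output; evaluation: luciferase activation, seen as luminescence increase over controls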
PPC-1+TRAIL kill – compounds killing PPC-1 cancer cells with TRAIL present, primary screen, TRAIL potentiator project, ATPLite luminescence, uHTS. cell killing (% activity), % at 4 µM or 5 µM. 220,000 compounds, 0.41% hits. PPC-1 cells + TRAIL, ATPLite viability luminescence;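 active means cell killing above 50% in the first pass at 4 µM, then a duplicate retest at 5 µM averaging 50% or more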
MIN6 prolif-1 – inducers of MIN6 beta-cell proliferation, primary screen, ATP luminescence, uHTS; MIN6 cells proliferation, ATPlite luminescence, 48 h; cells starved in 0.2% serum; 100% = growth in 10% serum; proliferation, % at 10 µM; 330,000 compounds, 0.29% hits;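 active means compounds whose signal lies at least 3.5 SD above the mean of all wells on their plate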
MIN6 prolif-2 – inducers of beta-cell proliferation in MIN6, confirmation, MIN6 cells, mouse; shares compounds with MIN6 prolif-1; ATPlite luminescence, 48 h; cells kept in 0.2% serum; scaled between 0.2% and 10% serum; proliferation increase, % at 50 µM; 920 tested, under 10 active; AID 463095, 2010;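 active means proliferation increase above 40% at any of the four tested concentrations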
A number is an active result; – = inactive; · = not tested or not shown.

SMILES | FLuc inh counter | hiPSC survival | C8 TRAIL sens | FLuc stim CS | PPC-1+TRAIL kill | MIN6 prolif-1 | MIN6 prolif-2
Cc1nnc(SCC(=O)Nc2ccc([N+](=O)[O-])cc2)n1C | · | – | – | · | · | – | ·
CCn1c(SCC(=O)N=Nc2c(O)[nH]c3ccccc23)nc2ccccc21 | – | – | – | – | – | 0.0 | –
C=CCNc1nc(Nc2ccccc2F)nc(OCC)n1 | – | – | – | – | – | – | ·
COc1ccc(Cn2c(CCCO)nc3ccccc32)cc1OC | – | – | – | – | – | 5.7 | –
CCc1cc(=O)oc2cc(OC(C)C(=O)NCC3CCC(C(=O)O)CC3)c(Cl)cc12 (centres undefined) | · | – | – | · | · | 11 | –
CCCCCC[N+](C)(C)CCSSCC[N+](C)(C)CCCCCC | · | – | – | · | – | – | ·
c1ccc(-c2cc3ccccc3cn2)cc1 | · | – | – | · | · | – | ·
COc1ccc(OC)c2c1sc(=NC(=O)C1COc3ccccc3O1)n2C (centres undefined) | · | – | – | · | – | 7.7 | –
Cc1ccc(N2CCN(C(CCc3ccccc3)C(=O)Nc3c(C)cccc3C)CC2)cc1 (centres undefined) | · | · | – | · | · | · | ·
CC(C)=CCc1cc([C@@H]2CC(=O)c3ccc(O)c(CC=C(C)C)c3O2)ccc1O | · | – | – | · | · | – | ·
O=c1ccn([C@@H]2O[C@H](CNCc3cccc4c3sc3ccccc34)[C@@H](O)[C@H]2O)c(=O)[nH]1 | · | – | – | · | · | · | ·
Cc1coc2cc3oc(=O)cc(C)c3cc12 | – | – | – | – | – | 7.3 | –
COc1ccc(-c2cc(C#N)nc(N3CCN(C)CC3)n2)cc1 | – | – | – | – | – | – | ·
CCOC(=O)c1ccccc1NC(=O)CN(c1ccccc1C)S(C)(=O)=O | – | – | – | – | – | 8.4 | –
COc1ccc(NC(=O)c2cc(=O)[nH]c(=O)[nH]2)cc1S(=O)(=O)Nc1ccccc1Cl | – | – | – | – | – | – | ·
O=C(Nc1ccccc1F)NC1CCCc2ccccc21 (centres undefined) | · | – | – | · | – | 7.2 | –
Cc1nnsc1C(=O)N/N=C/c1c(F)cccc1Cl | – | – | – | – | – | – | ·
Oc1ccc(F)c(CN2CCN(c3ncc(Cc4ccccc4)cn3)CC2)c1 | · | · | – | · | · | · | ·
O=C(OCC(=O)N1CCCC1)c1cccs1 | – | – | – | – | – | 8.1 | –
NC(=O)c1cc([N+](=O)[O-])c(Cl)cc1NCc1cccnc1 | · | – | – | · | · | 12 | –
O=C(NCc1ccc(F)cc1)C(c1cccnc1)N(C(=O)c1csnn1)c1ccccc1 (centres undefined) | · | – | – | · | · | – | ·
Cc1ccc(NC(=S)c2ccncc2)c(C)c1 | · | – | – | · | · | – | ·
CCc1ccccc1NC(=O)COC(=O)c1cccs1 | · | – | – | · | · | 8.1 | –
O=C(NCc1ccccn1)C1CCCN(S(=O)(=O)c2ccc(Br)cc2)C1 (centres undefined) | – | – | – | – | – | 5.8 | –
CCN(CCCNC(=O)CCn1c(=S)[nH]c2cc3c(cc2c1=O)OCO3)c1cccc(C)c1 | · | – | – | · | · | – | ·
SMILES | FLuc inh counter | hiPSC survival | C8 TRAIL sens | FLuc stim CS | PPC-1+TRAIL kill | MIN6 prolif-1 | MIN6 prolif-2
C1CCc2c(nc3nnnn3c2NCC2CC2)C1 | · | – | – | · | – | – | ·
CCOC(=O)c1c(N)sc2c1CCN(CCc1ccccc1)C2 | · | – | – | · | · | 7.5 | –
O=C(Nc1c(Cl)cc(Cl)cc1C(=O)NCCN1CCOCC1)c1ccc(Cl)cc1Cl | – | – | – | – | – | 8.7 | –
O=C(COc1ccccc1)NC1C(=O)N2C(C(=O)O)=C(Cl)CSC12 (centres undefined) | · | – | – | · | · | 10 | –
CC(C)CC(c1nnnn1C(C)C)N1CCN(c2ccccc2)CC1 (centres undefined) | – | – | – | – | – | 7.3 | –
COc1cccc(-c2nnc3n2N=C(c2cc(OC)ccc2OC)CS3)c1 | – | – | – | – | – | 8.0 | –
O=C(NCc1ccc2c(c1)OCO2)c1ccc2snnc2c1 | – | – | – | – | – | 8.2 | –
O=C(NCc1ccc2c(c1)OCO2)c1ccc2c(c1)OCO2 | · | – | – | · | – | – | ·
Cc1ccnc(NC(=O)CCC(=O)N(CC(=O)NC2CCCCC2)Cc2cccs2)c1 | – | – | – | – | – | – | ·
CCN(CC)S(=O)(=O)c1ccc(N2CCOCC2)c(NS(=O)(=O)c2ccc(Cl)s2)c1 | · | – | – | · | · | · | ·
Cc1sc2ncn(CC(=O)NC3CCCCC3)c(=O)c2c1C | · | – | – | · | · | – | ·
CC(C)CNC(=O)CN(C1CCCCC1)S(=O)(=O)c1ccccc1 | – | – | – | – | – | 9.1 | –
Cc1cccc(C(=O)Nc2ccc(NC(=O)c3cccc(C)c3)cc2)c1 | · | – | – | · | · | · | ·
COc1ccccc1N(CC(=O)NC(C)C)S(=O)(=O)c1cccs1 | – | – | – | – | – | 8.3 | –
CC(C)CC(C(=O)NC1CCCCC1)N(Cc1cccs1)C(=O)c1snc(C(N)=O)c1N (centres undefined) | – | – | – | – | – | 7.1 | –
COC(=O)CCC(=O)NC(=S)Nc1ccc(S(=O)(=O)N2CCCC2)cc1 | – | – | – | – | – | – | ·
CCn1c(CCC(=O)N(C)CC(=O)Nc2cccc(F)c2)nc2cc(S(=O)(=O)N(C)C)ccc21 | · | – | – | · | · | – | ·
CCC(=O)N1N=C(c2cccs2)CC1c1ccc(C)cc1 (centres undefined) | · | – | – | · | · | 7.8 | –
COc1cc(C(=O)N/C(=C\c2cn(S(=O)(=O)N(C)C)c3ccccc23)C(=O)NCCCO)cc(OC)c1OC | – | – | – | – | – | 8.6 | –
COc1cc(/C=C/c2[nH]c(=O)[nH]c(=O)c2[N+](=O)[O-])cc(OC)c1O | · | – | – | · | · | 5.7 | –
COc1ccc(Nc2nc(N(C)c3ccccc3)nc(N)c2[N+](=O)[O-])cc1 | · | – | – | · | · | 10 | –
O=C(O)CNC(=S)N(Cc1ccc(F)cc1)C1CCCCC1 | – | – | – | – | – | 8.2 | –
c1ccc(-c2noc(-c3ccccc3-c3ccccc3)n2)cc1 | – | – | – | – | – | – | ·
CO/N=C(/c1nonc1N)N1CCN(c2ccc([N+](=O)[O-])cc2)CC1 | – | – | – | – | – | 11 | –
O=S(=O)(Nc1cccc(S(=O)(=O)N2CCCC2)c1)c1cccs1 | · | – | – | · | · | – | ·
